The subject of data set [1] is ES-D3 embryoid bodies. As to the kind of experiment: Embryoid body. To be noted: Mus musculus, read-out: EB area (EC50); day 7. It is filed as cell-based, murine. Summed up:
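Differentiation run without LIF. Hanging drops kept 3 days, then EBs moved to exposure medium for 2 days, then placed singly in 24-well plates with exposure medium. On differentiation day 7, each EB was imaged by bright field at 4x and its border traced to give area. Mean area of 24 EBs per condition was used. EC50 taken from an exponential concentration-response fit with 90% BMCL-BMCU.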

The test system of data set [2] is ES-D3 embryoid bodies. Briefly: Total protein measurements of EBs. It is filed as cell-based, murine. The note with it: Mus musculus, 168 h, read-out: Protein level (EC50); day 7. Summed up:
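Differentiation run without LIF. Hanging drops kept 3 days, then exposure to test compound during EB culture. On differentiation day 7, 24 EBs per condition were pooled, dissociated at 37 °C for 3 min, washed in PBS and permeabilised in 1% Triton X-100 for 5 min. Protein measured by Micro BCA in triplicate. EC50 taken from an exponential concentration-response fit with 90% BMCL-BMCU.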

In another data set the test system is ES-D3 cells. As to the kind of experiment: Cell viability assay. It is filed as cell-based, murine. To be noted: Mus musculus, 120 h, read-out: Viability (IC50). Summed up:
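ES-D3 cells plated at 500/well in LIF-containing medium and settled 2 h at 37 °C, 5% CO2. Exposed in six replicates to test compound, 0.25% DMSO vehicle, or penicillin G and 5-fluorouracil controls. Medium renewed at the same final concentrations after 3 days, then 2 more days. CellTiter-Blue added for 2 h; fluorescence read at 544/590 nm and expressed as % of DMSO. n = 3 experiments. IC50 taken from an exponential concentration-response fit with 90% BMCL-BMCU.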

The test system of another data set is rats. To be noted: cited from earlier work.
The test system of a further data set is zebrafish. The note with it: cited from earlier work.
The next data set concerns rabbits. The note with it: cited from earlier work.
The subject of data set [3] is ES-D3 embryoid bodies. Briefly: Gene expression analysis. It is filed as cell-based, murine. The note with it: after 24 h exposure, day 4. The method in brief: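 EBs differentiated to day 4 with 24 h exposure to test compound or 0.25% DMSO. 7–8 EB samples from two independent experiments. RNA isolated with a DNase step; quality accepted at 260/280 of 1.9–2.2 and RIN >8.2. TaqMan real-time PCR: 95 °C for 20 s, then 40 cycles of 95 °C 3 s and 60 °C 30 s. Values by ΔΔCt against mean Hprt1/Gusb/Polr2a. One-way ANOVA with Sidak test (p < 0.05) versus control.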

Read-outs that look alike come from different tables or passages of the source.

In the case of `CCOP(=S)(OCC)Oc1nc(Cl)c(Cl)cc1Cl` [Chlorpyrifos], the 50% effective concentration (EC50) in the data set on ES-D3 embryoid bodies [1] is 139 µM. Besides, in the data set on ES-D3 embryoid bodies [2], the concentration giving a half-maximal response (EC50) is 92 µM. Besides, in the data set with ES-D3 cells, the half-inhibitory concentration (IC50) was 85.7 µM. For the same molecule, in the data set with rats (exposure of pregnant rats), the “Degenerated neurons in the cerebellum of the offspring” value is on record as “increased degenerated neurons” and the “Numbers of Purkinje cells in the offspring” value was “reduced numbers of Purkinje cells”. Besides, the Psychobiological development entry in the data set with rats (neonatal rats, dams exposed to 1 mg/kg per os) is “delay in psychobiological development”. For the same molecule, in the data set with rats (neonatal rats), the “Acetylcholine esterase (AChE)” value is listed as “reductions” and the Muscarinic receptors result is given as “dose-dependent decrease”. In addition, in the data set on rats (rats, maternally toxic doses of 25 mg/kg per day), the Malformations result is listed as “multiple malformations”. For the same molecule, the Cardiac-related developmental defects result in the data set on zebrafish (zebrafish) is listed as “pericardial oedema”.
As to `CCOC(=O)CC(SP(=S)(OC)OC)C(=O)OCC` (stereo not shown) [Malathion, malathion], the EC50 in the data set on ES-D3 embryoid bodies [1] was 72 µM; with ES-D3 embryoid bodies [2], 80.2 µM. In addition, the concentration for half-maximal inhibition (IC50) with ES-D3 cells came out at 49.4 µM. For the same molecule, the Fetotoxicity and teratogenicity result in the data set with rabbits is “neither fetotoxic nor teratogenic”. Further, the Cardiac-related developmental defects result in the data set with zebrafish (zebrafish) was “bradycardia and a reduced heart rate”.
Turning to `O=P(Oc1ccccc1)(Oc1ccccc1)Oc1ccccc1` [Triphenyl phosphate, triphenyl phosphate], the EC50 is 120 µM in the data set with ES-D3 embryoid bodies [1] and 108 µM with ES-D3 embryoid bodies [2]. Besides, the IC50 in the data set with ES-D3 cells amounted to 61.4 µM. The “Myh6 gene expression (late cardiomyocyte differentiation marker)” value with ES-D3 embryoid bodies [3] was “not expressed yet”. Besides, the Fetotoxicity and teratogenicity entry with rats (rats) is listed as “neither fetotoxic nor teratogenic”. In addition, in the data set with zebrafish (zebrafish model), the Cardiac-related developmental defects entry was “impaired cardiac looping and function”. Further, the Cardiac effects entry with zebrafish (zebrafish) is “impairments in cardiac looping and function defects”.

The record behind these values is paper PMC8355823 (Toxicology Reports, 2021).
